The text below walks through data of ChEMBL document CHEMBL1145822, “4-Aryl-3-(hydroxyalkyl)quinolin-2-ones: novel maxi-K channel opening relaxants of corporal smooth muscle targeted for erectile dysfunction” (J Med Chem, 2003).

Type in all cases: functional
The species named for one test is Xenopus laevis. The test is described as follows: Effect of compound (20 uM) on maxi-K-mediated outward current in Xenopus laevis oocytes expressing the cloned hSlo maxi-K channels was determined. A digest of the protocol:
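Two-electrode voltage clamp of Xenopus laevis oocytes expressing cloned hSlo maxi-K channels; single 20 μM drug concentration applied, measuring iberiotoxin-sensitive outward K⁺ current in at least five oocytes per compound; result given as mean percent change in hSlo current versus drug-free control (100%).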

The species entered for test [1] is Oryctolagus cuniculus. The test is described as follows: Percentage inhibition of isometric force in response to 10 uM compound in isolated rabbit corpus cavernosum precontracted with 3 uM phenylephrine. The method in brief: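 New Zealand white rabbit (3.4–3.7 kg) corpus cavernosum strips (3–5 mm) in oxygenated modified Krebs Henseleit bicarbonate buffer, 37 °C, equilibrated ≥1 h at 1.0 g resting tension; contracted with phenylephrine 3 μM to steady force before compound; isometric force read; percent inhibition of phenylephrine-induced force relative to vehicle control.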

Test [2] is filed under the species Oryctolagus cuniculus. Put plainly: Tested for concentration dependent relaxation over a period of 90 min in isolated rabbit corpus cavernosum. To be noted: 1.5 h.

Regarding `COc1ccc(Cl)cc1-c1c(/C=C/CO)c(O)nc2ccc(C(F)(F)F)cc12`, the Increase in the test listed under Xenopus laevis is 223%. Also, the Inhibition (commonly the relative decrease from the control value, in per cent) in the test filed under Oryctolagus cuniculus [1] came out at 31.8%.

In the test listed under Xenopus laevis, `OCc1c(O)nc2ccc(C(F)(F)F)cc2c1-c1cc(Cl)ccc1O` showed an Increase of 198%. In the test filed under Oryctolagus cuniculus [1], this compound returned an Inhibition of 36%.

Consider `OCCCc1c(O)nc2ccc(C(F)(F)F)cc2c1-c1cc(Cl)ccc1O`, for which the Increase in the test filed under Xenopus laevis was determined as 292%. Moreover, the Inhibition in the test listed under Oryctolagus cuniculus [1] was 43%.

Turning to `COc1ccc(Cl)cc1-c1c(CO)c(O)nc2ccc(C(F)(F)F)cc12`, the Increase in the test filed under Xenopus laevis came to 114%.

Turning to `O=c1[nH]c2ccc(C(F)(F)F)cc2c(-c2cc(Cl)ccc2O)c1CCO` [BMS-223131], the Increase in the test filed under Xenopus laevis stood at 378%. In the test filed under Oryctolagus cuniculus [1], the Inhibition was found to be 83.7%. In the test filed under Oryctolagus cuniculus [2], half-maximal inhibition (IC50) required 5 µM.

In the test listed under Xenopus laevis, `COc1ccc(Cl)cc1-c1c(CCO)c(O)nc2ccc(C(F)(F)F)cc12` registered an Increase of 211%. In the test filed under Oryctolagus cuniculus [1], this compound yielded an Inhibition of 26.8%.

`OC/C=C/c1c(O)nc2ccc(C(F)(F)F)cc2c1-c1cc(Cl)ccc1O` came in with an Increase in the test listed under Xenopus laevis of 257%. The Inhibition in the test listed under Oryctolagus cuniculus [1] was 46%.

In turn, `O=c1[nH]c2cc(C(F)(F)F)ccc2n1-c1cc(Cl)ccc1O` gave an Increase in the test filed under Xenopus laevis of 132%. This compound returned an Inhibition in the test listed under Oryctolagus cuniculus [1] of 31%.

In turn, `COc1ccc(Cl)cc1-c1c(CCCO)c(O)nc2ccc(C(F)(F)F)cc12` registered an Increase in the test filed under Xenopus laevis of 258%. Further, in the test listed under Oryctolagus cuniculus [1], the Inhibition was found to be 35.7%.
